# Fewer inactive variants are shown than the library holds.
# B1: tRNA (parent)
# chain: GUUCCGUUGGCGUAAUGGUAACGCGUCUCCCUCCUAAGGAGAAGACUGCGGGUUCGAGUCCCGUACGGAACG
# Variants of: B1
# Experiment: yeast fitness relative to wild type (ratio to wild type); higher = fitter; tRNA-Arg(CCU), competitive growth, 37 C, YPD
# Summary of the method: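 For this measurement, the tRNA-Arg(CCU) gene was varied by chemical synthesis at a 3% per-site mutation rate across 69 sites, and each variant was placed at the native genomic locus in Saccharomyces cerevisiae. The pooled strains went through a 24-hour competition in YPD at 37°C in six parallel replicates, with amplicons from start and end populations read by 100-nucleotide paired-end sequencing. Darwinian fitness relative to wild type followed from the change in each genotype's frequency. Genotypes needed ≥ 100 starting reads, and estimates < 0.5 were set to 0.5.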
row,Variant,yeast fitness
1,A40C U54C,0.963
2,G39C A57C C61A U64C,≤ 0.5
3,A40U A45U A57U,0.611
4,G41A C60A U64A,≤ 0.5
5,A40C A42G A43G C49A G52A,≤ 0.5
6,A40G C61U U64G A69U,≤ 0.5
7,G41A U47C C62U,≤ 0.5
8,A40U G48C C55U C61G,0.522
9,A40U A43C U53C G68A,≤ 0.5
10,A40U C55A G56C,≤ 0.5
11,A40U A42C C55U C62U,≤ 0.5
12,A40C C62U,0.863
13,A40C G56A G58C,0.598
14,A40C C66A,0.755
15,A40C C66G,0.669
16,A40U G52A,0.704
17,A40C G41C,0.56
18,A40C G41A,0.978
19,A40U C55A A57U,≤ 0.5
20,G39C G51C A65G,≤ 0.5
21,G41A U64C A65C,≤ 0.5
22,A40G C55A,0.626
23,A40G C55G,0.621
24,A40U A43C,1

row,Variant,yeast fitness
1,A40U A43G,0.788
2,A40U A43U,1.11
3,A40G G52A A65U,≤ 0.5
4,A40U G56A,0.843
5,A40G U53C C61A C62G,≤ 0.5
6,A40C C60U G67A,≤ 0.5
7,G39C U54G A70C,0.564
8,G41A C46A U47C,1.06
9,A40G A42U C49A,≤ 0.5
10,G39C G44C A65C,≤ 0.5
11,A40U A42C G44A G51A,≤ 0.5
12,G39C G44C,0.749
13,A40U G51A,0.777
14,G39U C49A G58C,0.646
15,A40C G67C,0.907
16,A40C G67U,0.815
17,A40G A45U G56A,0.601
18,G39C U53G,0.578
19,A40C C55U,0.929
20,A40C C55G,0.527
21,G41A G58C,0.929
22,G41A A43G C60G A65G,0.571
23,A40G U53A C55G,≤ 0.5
24,G41A C60G C61G C62U,0.682

row,Variant,yeast fitness
1,A40G G58C,1.05
2,A40G G58A,0.857
3,G39C A57C A70U,≤ 0.5
4,A40U C49G G56C A69C,≤ 0.5
5,A40G A45U,0.786
6,A40G A45G,0.849
7,A40C C62G G63A,≤ 0.5
8,G39C G41A C60G C61U C62G A65U,0.547
9,G41A U54C,0.814
10,A40U A65U,0.868
11,A40U A65C,0.652
12,A40C A65U,0.817
13,A40C A65C,0.825
14,A40C A65G,0.924
15,A40U C55U,0.795
16,A40U C55G,0.664
17,G41A A70G,0.924
18,A40U A42C C55U,≤ 0.5
19,A40C C62U U64C,0.534
20,A40U A45U U53C,0.684
21,A40G C60G G63C,≤ 0.5
22,G41A U47A G48C,0.6
23,A40G A43U C55G,0.535
24,G41A C49A C66A,≤ 0.5

row,Variant,yeast fitness
1,A40U C49G,0.811
2,A40U C49U,0.856
3,A40U C49A,0.638
4,A40G G50C,0.649
5,G41A A65G A70G,0.63
6,A40C A57U C61U,≤ 0.5
7,G39C C61U,0.751
8,A40C A42C A70U,0.549
9,G41A U47C C61G C62U,≤ 0.5
10,G39C C62U G63C,≤ 0.5
11,G39C A43U,0.934
12,G39C U64C,0.959
13,G41A G52C,0.542
14,G41A G52A,0.79
15,G41A U47C U53A,≤ 0.5
16,G41A C60G A65G,0.62
17,A40G A43G G44C,≤ 0.5
18,A40G C46U,0.918
19,A40G C46G,0.998
20,A40C C49U,0.892
21,A40C G48A,1.02
22,G41A A43U G63A,≤ 0.5
23,A40G A70U,0.891
24,A40G A70G,1.09

row,Variant,yeast fitness
1,G39C A43G U53A C62A G68C,≤ 0.5
2,A40C A42G,0.886
3,A40U A45U G48A C55U C66U,≤ 0.5
4,G39C C49G,0.59
5,G39C C49U,0.827
6,A40U A69U A70C,0.725
7,A40U A43U A70U,0.664
8,G39C C46A C62G,≤ 0.5
9,A40G C46G C60U,≤ 0.5
10,G41A G56C G63A U64C G67C,≤ 0.5
11,A40C A57G,0.813
12,G41A C55U,0.885
13,G41A C55G,0.605
14,G41A A45U,1.01
15,A40G C49G U53C A57C A69U,≤ 0.5
16,A40C C60G C62G,≤ 0.5
17,G41A G63A A70C,0.753
18,G41A C55A U59A,0.613
19,A40C A42U G56A C66G,≤ 0.5
20,A40U G63C U64C,0.53
21,G41A U59A A65C G67U,≤ 0.5
22,G41A G44C,0.671
23,G39C A69C,0.834
24,G39C A69U,0.826

row,Variant,yeast fitness
1,G41A U47G,0.655
2,A40C G51A G63A A69C,≤ 0.5
3,G41A U59G,0.822
4,G41A U59A,0.826
5,G41A C60A,0.667
6,A40C G67U G68C,0.585
7,A40U A57G,0.881
8,A40U A57C,0.744
9,A40C G50A C62U,0.543
10,A40C A42U C49G C66G,0.612
11,A40U A57G U64G,≤ 0.5
12,G39C A43U A70U,0.691
13,A40U G48C C49U,0.586
14,A40G G44A A45U C49U,≤ 0.5
15,G41A U47A A70G,0.571
16,A40C G51A U54A,≤ 0.5
17,A40U U54C A70U,0.695
18,G39C G63A,0.7
19,G41A C61G,0.685
20,G41A A42C G50C,0.622
21,A40C A42U C49U G50C C66U,0.565
22,A40G G50A U54A,0.552
23,A40G A43G C62G,≤ 0.5
24,G39C C62G,0.607

row,Variant,yeast fitness
1,A40G U53C,0.827
2,G41A G68C,0.775
3,G39C G67A A70G,0.648
4,A40C C49A G51C U59A,≤ 0.5
5,G39C C55G,≤ 0.5
6,A40C A43U C60U,0.588
7,A40U A42C,0.752
8,G39C A65G,0.754
9,A40G C62A A70C,0.595
10,A40G G44A,0.717
11,A40G U59C C60A U64A,≤ 0.5
12,A40G C49U G67A,≤ 0.5
13,G39C C60U A69C,0.565
14,G41A G51C,≤ 0.5
15,G41A G51A,0.664
16,A40C A42C U53A,≤ 0.5
17,A40G G63A,0.819
18,G39C U47C,0.822
19,G39C G44C C46U A70U,≤ 0.5
20,A40C C46U,0.875
21,A40C C46A,0.994
22,A40U G41A,0.71
23,A40G U54C,0.955
